Hits are enriched below; roughly 3.9% of the tested compounds scored in any of these assays.
CRFR2-BP ag: CRF-BP/CRF-R2 complex agonism. HEK293 CRF-R2/CRF-BP, calcium dye fluorescence (FLIPR); percent of saturating CRF peptide response. 0.46% of 350,000 active. AID 588473. activation, % at 13.2 µM;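 active = activation of at least 50%, plus an integration ratio under a set limit after plate pattern correction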
ANO1 block: mouse TMEM16A channel inhibition, primary screen; HEK293 TMEM16A/YFP iodide influx fluorescence, ionomycin; Q8BHY3; 1.2% of 310,000 active; normalized B-score (activity score, 25-100; higher = stronger inhibition) at 10 µM;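 active = ratio plate-corrected score three or more library SD toward inhibition, starting fluorescence score within five deviations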;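 note: score derived from kinetic fluorescence span divided by baseline fluorescence per well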
Target sequence (Q8BHY3 whole entry, looked up): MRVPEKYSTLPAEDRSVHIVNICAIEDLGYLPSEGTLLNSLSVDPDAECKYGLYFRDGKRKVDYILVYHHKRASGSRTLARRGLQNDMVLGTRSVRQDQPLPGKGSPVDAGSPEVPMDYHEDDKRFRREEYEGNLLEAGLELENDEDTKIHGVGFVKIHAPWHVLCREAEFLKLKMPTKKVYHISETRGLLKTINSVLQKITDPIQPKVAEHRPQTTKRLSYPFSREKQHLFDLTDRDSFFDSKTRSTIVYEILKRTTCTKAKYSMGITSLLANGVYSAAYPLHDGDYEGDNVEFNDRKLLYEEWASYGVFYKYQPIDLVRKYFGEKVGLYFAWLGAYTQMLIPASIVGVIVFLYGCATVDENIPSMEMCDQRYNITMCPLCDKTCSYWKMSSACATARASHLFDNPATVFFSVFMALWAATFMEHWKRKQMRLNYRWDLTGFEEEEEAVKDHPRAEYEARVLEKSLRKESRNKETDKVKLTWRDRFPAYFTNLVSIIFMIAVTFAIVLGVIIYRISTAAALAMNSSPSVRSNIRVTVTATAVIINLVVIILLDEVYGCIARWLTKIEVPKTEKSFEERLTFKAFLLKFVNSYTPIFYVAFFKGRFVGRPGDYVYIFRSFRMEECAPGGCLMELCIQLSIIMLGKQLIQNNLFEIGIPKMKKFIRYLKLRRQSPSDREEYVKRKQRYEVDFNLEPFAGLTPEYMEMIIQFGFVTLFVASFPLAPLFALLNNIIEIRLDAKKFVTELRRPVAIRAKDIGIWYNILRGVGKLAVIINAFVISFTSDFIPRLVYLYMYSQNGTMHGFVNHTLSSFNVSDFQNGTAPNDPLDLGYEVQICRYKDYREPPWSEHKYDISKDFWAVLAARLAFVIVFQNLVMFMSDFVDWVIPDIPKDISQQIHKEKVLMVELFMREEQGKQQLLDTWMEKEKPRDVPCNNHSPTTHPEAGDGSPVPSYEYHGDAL
TMEM16A act: activates or potentiates the mouse TMEM16A chloride channel | HEK293 TMEM16A/YFP-H148Q/I152L, iodide quench fluorescence; stronger effect = lower value | B-score at 10 µM | Q8BHY3 | AID 623877 | 0.3% of 340,000 active;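 active = fluorescence-ratio B-score plate-corrected deviation score at least 3 library SD below zero, with starting fluorescence score within 5 deviations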;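 note: channel opened by trigger with iodide after compound preincubation; score built on the fluorescence ratio of max minus min over baseline; more negative score means more quench and so TMEM16A activation or potentiation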
CRFBP-R2 block: blocks CRF-induced signaling of the CRF-BP/CRF-R2 complex; HEK293 CRF-R2/CRF-BP, CRF-induced calcium fluorescence; inhibition, % at 11.8 µM; 0.59% of 350,000 active;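 active = inhibition of the ligand-induced calcium signal above about 50% at the single tested concentration, limit read from the data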
TAAR1 antag: human TAAR1 antagonism | CHO RD-HGA16 TAAR1, Fluo-8 calcium fluorescence, antagonist | 1.5% of 360,000 active | inhibition, % at 3 µM | AID 624466;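 active = inhibition above a per-plate cutoff, the mean inhibition of test compounds on that plate plus 3 SD, cut at about 49% in these data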
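Assay system: RD-HGA16 CHO cells with stable hTAAR1 and Gα16 / Reagent: EC80 β-phenethylamine stimulus / Doses: 3 µM, single point / Timing: dye loading 75 min at 37 °C, then 30 min room temperature / Measured by: Fluo-8 intracellular calcium dye fluorescence, real-time kinetic reads / Controls: vehicle wells and EC80 agonist wells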
TAAR1 agonist: human TAAR1 agonism; CHO RD-HGA16 TAAR1, Fluo-8 calcium fluorescence; vehicle wells 0%, saturating PEA agonist 100%; activation, % at 3 µM; 0.99% of 360,000 active;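 active = activation above the mean activation of all test compounds in the run plus 3 SD, cut at about 38% in these data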
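test system = CHO RD-HGA16 cells carrying human TAAR1 plus Gα16 | schedule = 17-24 h seeding, 75 min 37 °C dye, 30 min RT | compound dosing = 3 µM single concentration | control set = DMSO and PEA EC100 | replicates = n 1 | signal = Fluo-8 fluorescence, 5 s baseline then 140 s kinetic read | measure = percent activation vs PEA EC100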
nonsel antag count: nonselective antagonism, TAAR1 counter-screen; shares compounds with TAAR1 antag; counterscreen cell line, calcium fluorescence, antagonist mode; inhibition, % at 3 µM; 77% of 2,400 active; AID 651780; in the data active = inhibition above about 22%;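 note: CHO-Ga16 host cells stimulated with ATP at an EC80 level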
TAAR1 antag conf: confirmation of human TAAR1 antagonists. inhibition, % at 3 µM. shares compounds with TAAR1 antag. 40% of 2,400 active. TAAR1-expressing cells, fluorescence antagonist read-out; in the data active = inhibition above about 49%;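 note: CHO-Ga16 host cells challenged with agonist PEA near its EC80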
Ga16 nonsel ag: nonselective Ga16 agonist in TAAR1 antagonist counter-screen; Ga16-expressing cells, calcium fluorescence, agonist counterscreen; activation, % at 3 µM; 18% of 2,400 active; AID 651953; shares compounds with TAAR1 antag; in the data active = activation above about 12%
TAAR1 ag counter: counter-screen for human TAAR1 antagonists: TAAR1 agonists; shares compounds with TAAR1 antag; hTAAR1 cell line, fluorescence activation, agonist mode; activation, % at 3 µM; 2% of 2,400 active; in the data active = activation above about 37%;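 note: CHO cells stably expressing TAAR1 with calcium dye readout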
Numbers stand for hits; n = inactive; x = not tested or not shown.

SMILES | CRFR2-BP ag | ANO1 block | TMEM16A act | CRFBP-R2 block | TAAR1 antag | TAAR1 agonist | nonsel antag count | TAAR1 antag conf | Ga16 nonsel ag | TAAR1 ag counter
COc1ccc(C)cc1-n1nnnc1SCc1nc2ccccc2s1 | n | n | n | n | 54 | n | 27 | n | n | n
O=C(CN1CCN(Cc2ccccc2)CC1)Nc1ccc([N+](=O)[O-])cc1C(=O)Nc1ccccc1F | n | n | n | n | 58 | n | 29 | 51 | n | n
COc1ccccc1CNS(=O)(=O)CCNCCc1ccccc1 | n | x | x | n | n | n | x | x | x | x
Cc1cc(C(C)(C)C)cc(S(=O)(=O)NCCc2ccncc2)c1C | n | n | n | n | n | n | x | x | x | x
CCOc1ccc(-c2nc(C#N)c(NCc3ccc4c(c3)OCO4)o2)cc1 | n | n | n | n | n | n | x | x | x | x
CC(=O)N(C)c1ccc(NC(=O)Nc2ccc(C)cc2)cc1 | n | n | n | n | 57 | n | n | n | n | n
COc1cccc2cc(-c3cc(=O)oc4ccc(O)cc34)oc12 | n | n | n | n | 50.5 | n | n | n | n | n
O=C1CCCc2c1cc(C(=O)Nc1ccc(Br)cn1)c(=O)n2-c1ccccc1 | n | n | n | n | 105.9 | n | n | n | n | n
CCNC(=O)C1(C)CCCN(Cc2ccc(Oc3ccccc3)cc2)C1 (stereo unspecified) | x | x | x | x | n | n | x | x | x | x
O=C(CNS(=O)(=O)c1ccc(Br)cc1)NCc1ccncc1 | n | n | n | n | n | n | x | x | x | x
CCC(C)Nc1ncnc2c1cnn2Cc1ccc(Cl)cc1 (stereo unspecified) | n | n | n | n | 55 | n | n | n | 13 | n
C[C@@H](c1ccccc1)N1C[C@H](COCc2ccccc2)Oc2cc(N3CC[C@H](N(C)C)C3)ccc2S1(=O)=O | x | x | x | x | n | n | x | x | x | x
CCOc1ccc2ncc(S(=O)(=O)c3ccc(C)cc3)c(N3CCC4(CC3)OCCO4)c2c1 | n | n | n | n | 63 | n | n | n | n | n
O=C(COC(=O)c1cc[n+]([O-])cc1)Nc1ccccc1Sc1ccccc1 | n | n | n | n | 104.7 | n | n | n | n | n
NC(=O)Nc1ccc2c(c1)OCCO2 | n | n | n | n | n | n | x | x | x | x
COc1ccc(/C=N/NC(=O)c2ccc(COc3cccc4cccnc34)cc2)cc1OC | n | n | n | n | 54 | n | 27 | n | n | n
COc1ccc(-c2csc3nc(-c4cccnc4)nc(N4CCC(C(N)=O)CC4)c23)cc1OC | n | n | n | n | 53 | n | n | n | n | n
N#CC(C(=O)CCN1C(=O)C2CC=CCC2C1=O)c1nc2ccccc2[nH]1 (stereo unspecified) | n | n | n | n | n | n | x | x | x | x
COc1cccc(Nc2nc(-c3sc(NC(=O)c4ccco4)nc3C)cs2)c1 | n | n | n | n | 52.4 | n | 21.6 | n | n | n
Cc1cc(C)c2c(N)c(C(=O)c3ccc(Cl)cc3Cl)sc2n1 | n | n | n | n | 76 | n | 37 | 55 | n | n
Cc1cc(=O)oc2c3c(cc(OCC(=O)NCc4ccco4)c12)OC(C)(C)CC3 | n | n | n | n | 57 | n | 24 | n | n | n
Cc1ccc(/C=C(/NC(=O)c2ccccc2)C(=O)NCCc2c[nH]c3ccccc23)o1 | n | n | n | n | 58 | n | 25 | n | n | n
CCC(=O)OCC(=O)Nc1ncc(C(F)(F)F)cc1Cl | n | n | n | n | n | n | x | x | x | x
O=C(c1ccco1)N1CCN(c2ncnc3c2nnn3Cc2ccccc2Cl)CC1 | n | n | n | n | n | n | x | x | x | x
CCOC(=O)c1c(C)[nH]c(C(=O)COC(=O)c2[nH]c(C)c(C(C)=O)c2C)c1C | n | n | n | n | 77 | n | 63 | 66 | 15 | n
SMILES | CRFR2-BP ag | ANO1 block | TMEM16A act | CRFBP-R2 block | TAAR1 antag | TAAR1 agonist | nonsel antag count | TAAR1 antag conf | Ga16 nonsel ag | TAAR1 ag counter
c1ccc2c(c1)OCC(CNCC1COc3ccccc3O1)O2 (stereo unspecified) | n | n | n | n | n | n | x | x | x | x
CN1CCN(C(=O)c2ccc(CSc3nc4ccncc4n3Cc3ccc(F)cc3)cc2)CC1 | n | n | n | n | n | n | x | x | x | x
O=C(N/N=C/c1cccc(NC(=O)c2ccc(Cl)cc2)c1)c1cccc(O)c1 | n | n | n | n | 73 | n | 26 | n | n | n
O=C(Cc1ccc(Br)cc1)Nc1ccccc1Sc1ccccc1 | n | n | n | n | 58.0 | n | n | n | n | n
COc1cccc(CC(=O)NN2C(=O)NC3(CCCCC3)C2=O)c1 | n | x | n | n | n | n | x | x | x | x
CC(=O)c1c(C)[nH]c(C(=O)COC(=O)CN(C)S(=O)(=O)c2ccc(Cl)cc2)c1C | n | n | n | n | 53 | n | 40 | n | 18 | n
COCC(C)NS(=O)(=O)c1ccc(NC(=O)c2ccccn2)cc1 (stereo unspecified) | n | n | n | n | n | n | x | x | x | x
COc1cccc(/C=N/N2C(=O)CSC2=S)c1O | n | n | n | n | n | n | x | x | x | x
CCOC(=O)c1c(C)[nH]c(C(=O)OCC(=O)Nc2sccc2C(N)=O)c1C | n | 100 | n | n | 72 | n | 39 | 53 | 17 | n
Brc1ccc2nc(-c3ccc(CN4CCC(c5nc6ccccc6[nH]5)CC4)cc3)c(-c3ccccc3)nc2c1 | x | x | x | x | 86 | n | 56 | 68 | 20 | 37
CCN(CC(=O)Nc1c(F)cccc1F)C(=O)CSc1ccccc1 | n | n | n | n | 96.9 | n | n | n | n | n
CCC1CCCCN1C(=O)CCCOc1ccccc1 (stereo unspecified) | n | n | n | n | n | n | x | x | x | x
COc1ccccc1-n1cnnc1SCC(=O)NC1CCCCC1 | n | x | n | n | n | n | x | x | x | x
COc1ccc(-c2nc(C#N)c(NCc3ccccc3Cl)o2)cc1 | n | n | n | n | 52.6 | n | n | n | n | n
CN(CC(=O)Nc1ccc(Cl)cc1)C(=O)c1cc(-c2cccs2)nn1-c1ccccc1 | n | n | n | n | 66.4 | n | 24.6 | n | n | n
CN(Cc1ccccc1)C(=O)c1ccc2nc([C@@H]3O[C@H](CO)[C@H](O)[C@H](O)[C@H]3O)[nH]c2c1 | x | x | x | x | n | n | x | x | x | x

Source: PubChem
